A short description of series [1]: 1-Octanol-phosphate buffered saline distribution coefficient, log D of the compound at pH 7.4 after 30 mins by shake flask method. Type of series: physicochemical. The procedure, abridged:
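Log D measured as the partition between 1-octanol and phosphate buffered saline, pH 7.4.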

A short description of series [2]: Bioavailability in monkey at 1 mg/kg, iv after 24 hrs by LC-MS/MS analysis. Type of series: ADME, organism-based, Macaca mulatta. The following applies: rhesus monkey, in vivo.
Series [3] in a line: Solubility of the compound in Japanese pharmacopoeia second fluid at pH 6.8 at 10 mM after 12 hrs. Type of series: physicochemical. A digest of the protocol:
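Solubility measured in Japanese Pharmacopoeia Second Fluid, pH 6.8.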

A short description of series [4]: Solubility of the compound in Japanese pharmacopoeia first fluid at pH 1.2 at 10 mM after 12 hrs. Type of series: physicochemical. The procedure, abridged: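 Solubility measured in Japanese Pharmacopoeia First Fluid, pH 1.2.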
Series [5] is described as follows: Metabolic stability in human liver microsomes at 1 uM after 20 to 30 mins by LC/MS/MS analysis in presence of NADPH. Type of series: ADME, Microsome. The following applies: read-out: Stability. The procedure, abridged: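 Metabolic stability read as percent remaining after incubation with human liver microsomes in vitro.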
(In general: Liver microsomes are vesicles of endoplasmic reticulum, rich in cytochrome P450 enzymes.)

Series [6] is described as follows: Drug level in monkey serum at 1 mg/kg, po at 24 hrs by LC-MS/MS analysis. Type of series: ADME, organism-based, Macaca mulatta. Also on record: dose 1 mg/kg, route oral. As to conditions: rhesus monkey, read-out: Drug uptake. A digest of the protocol: (§1)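 Oral dosing of fasting monkeys (two animals) at 1.0 mg/kg, given as HCl salts. Plasma was sampled at 0.5, 1, 2, 4, 8 and 24 h for ex vivo anti-fXa inhibition (%) and for drug concentration. AUC, Cmax, C24 h and the Cmax/C24 h ratio were taken from the plasma concentrations.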

A short description of series [7]: Cmax in monkey serum at 1 mg/kg, po by LC-MS/MS analysis. Type of series: ADME, organism-based, Macaca mulatta. Also on record: dose 1 mg/kg, route oral. The following applies: rhesus monkey. The procedure, abridged:
as §1

A short description of series [8]: AUC in monkey serum at 1 mg/kg, po by LC-MS/MS analysis. Type of series: ADME, organism-based, Macaca mulatta. More on the design: dose 1 mg/kg, route oral. The following applies: rhesus monkey. The procedure, abridged:
as §1

Molecules are shown by their SMILES. ≈ marks a conversion by molar mass, not a printed value.

We go through 4 compounds from ChEMBL document CHEMBL1921766, “Orally active zwitterionic factor Xa inhibitors with long duration of action” (Bioorg Med Chem Lett, 2011).

Usually logD stands for lipophilicity at a set pH, counting ionised and neutral species. A word on the bioavailability: it is dose-corrected exposure relative to a reference, in per cent. A word on the solubility: it is how much of the substance goes into solution per volume. As for `CC(C)N1CCc2nc(C(=O)Nc3cc(C(=O)O)ccc3CCC(=O)Nc3ccc(Cl)cc3)sc2C1`, the logD at 0.5 h in series [1] is 0.82. Further, in series [2], the bioavailability came to 67%. In addition, the solubility at 12 h, 10000 µM was 0.72 mg/mL (≈ 1370 µM) in series [3] and 0.49 mg/mL (≈ 930 µM) in series [4]. Moreover, the remaining at 1 µM in series [5] came out at 100%.
The corresponding values for `CC(C)N1CCc2nc(C(=O)Nc3cc(C(=O)O)cc(Cl)c3CCC(=O)Nc3ccc(Cl)cc3)sc2C1` are 1.61, 52%, 0.16 mg/mL (≈ 285 µM), 0.45 mg/mL (≈ 801 µM) and 93%.
For the compound `CC(C)N1CCc2nc(C(=O)Nc3cc(C(=O)O)ccc3CNC(=O)c3ccc(Cl)s3)sc2C1`, in series [1], the logD at 0.5 h worked out at 0.57. Further, the bioavailability in series [2] worked out at 51%. For the same compound, the figures for the solubility at 12 h, 10000 µM in series [3] and in series [4] were 0.041 mg/mL (≈ 79 µM) and 0.049 mg/mL (≈ 94.4 µM), respectively. Besides, in series [5], the remaining at 1 µM stood at 96%.
The term Cmax denotes the maximum level reached in the sampled fluid or tissue. A word on the AUC: it is concentration integrated over time. With `CN1CCc2nc(C(=O)Nc3ccccc3CNC(=O)c3ccc(Cl)s3)sc2C1.Cl`, the concentration at 24 h in series [6] stood at 0.0006 µg/mL. Moreover, the highest concentration (Cmax) in series [7] worked out at 0.0959 µg/mL. The AUC in series [8] came to 0.346 µg·h/mL.
